According to ChEMBL document CHEMBL1144859, “Synthesis and evaluation of homodimeric GnRHR antagonists having a rigid bis-propargylated benzene core” (Bioorg Med Chem, 2008):

What was measured:
[1] = molecular target: T1, Gonadotropin-releasing hormone receptor (Homo sapiens) (UniProt P30968); test: Antagonist activity at human recombinant GnRHR expressed in CHOK1 cells assessed as reduction in luminescence signal at 10 uM by luciferase reporter gene assay; type: functional, cell-based; details: CHO-K1
T1 sequence (whole entry): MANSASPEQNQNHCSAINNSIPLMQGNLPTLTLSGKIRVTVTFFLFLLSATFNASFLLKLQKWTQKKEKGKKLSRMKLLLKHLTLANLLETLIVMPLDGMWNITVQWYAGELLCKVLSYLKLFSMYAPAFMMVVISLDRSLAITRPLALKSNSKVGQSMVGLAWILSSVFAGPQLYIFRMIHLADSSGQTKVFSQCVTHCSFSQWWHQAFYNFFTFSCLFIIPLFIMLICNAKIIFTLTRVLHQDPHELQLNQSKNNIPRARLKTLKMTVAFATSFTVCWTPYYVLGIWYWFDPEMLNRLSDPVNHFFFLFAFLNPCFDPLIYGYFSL
In short: (§1)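 CHO-K1 cells stably expressing human GnRHR plus NFAT-luciferase reporter, grown in DMEM/10% FBS with geneticin, harvested and suspended in DMEM with insulin, apo-transferrin and 3% DMSO (7500 cells/well). Compounds (10 μM to 0.3 nM final, half-log) preincubated 30 min, then GnRH 3 nM final (EC80) for 4 h; luciferase substrate added, 1 h at room temperature in the dark; luminescence read.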

[2] = molecular target: T2, Gonadotropin-releasing hormone receptor (Homo sapiens, UniProt P30968); test: Displacement of [125I]triptorelin from human GnRHR expressed in CHO cells; type: cell-based
T2 sequence (P30968 whole entry): T1 sequence (whole entry)
In short: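 Membranes from CHO cells stably expressing human GnRHR (20 μg protein) in 50 mM Tris-HCl pH 7.4, 2 mM MgCl2, 0.1% BSA, with 30,000 cpm [125I]triptorelin and five competitor concentrations, 45 min at 22 °C. Nonspecific binding was set with 1 μM ganirelix. Samples were filtered on PEI-soaked GF/B and counted by gamma counter.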

[3] = molecular target: T1, Gonadotropin-releasing hormone receptor (Homo sapiens); test: Antagonist activity at human recombinant GnRHR expressed in CHOK1 cells assessed as reduction in luminescence signal at 3 uM by luciferase reporter gene assay; type: functional, cell-based; details: CHO-K1; in short: as §1
[4] = Cytotoxicity against human GnRHR expressing CHO cells assessed as cell viability at 10 uM after 4 hrs; type: cell-based, Cricetulus griseus; details: chinese hamster, read-out: Activity
In short: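 CHO cells with human GnRHR and luciferase reporter, plated in assay medium with or without 10 μM compound, 4 h at 37 °C. Cells were then trypsinised and suspended in PBS, mixed 1:1 with 0.8% trypan blue, and live cells were counted by hemocytometer.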

[5] = molecular target: T2, Gonadotropin-releasing hormone receptor; test: Antagonist activity at human recombinant GnRHR expressed in CHOK1 cells assessed as reduction in luminescence signal by luciferase reporter gene assay; type: functional, cell-based, CHO-K1; in short: as §1

Row | SMILES | Efficacy [1] [%] | Ki [2] [nM] | Efficacy [3] [%] | IC50 [5] [nM] | viability at 4 h, 10 µM [4] [%]
1 | CCNC(=O)Nc1ccc(-c2nc3n(Cc4c(F)cccc4F)cc(C(=O)OCC)c(=O)n3c2CN(CC(=O)NCC(=O)NCC#Cc2ccc(C#CCNC(=O)CNC(=O)CN(Cc3ccccc3)Cc3c(-c4ccc(NC(=O)NCC)cc4)nc4n(Cc5c(F)cccc5F)cc(C(=O)OCC)c(=O)n34)cc2)Cc2ccccc2)cc1 | 59 | 530 | 34 |  | 
2 | CCNC(=O)Nc1ccc(-c2nc3n(Cc4c(F)cccc4F)cc(C(=O)OCC)c(=O)n3c2CN(CC(=O)NCCCC(=O)NCC#Cc2ccc(C#CCNC(=O)CCCNC(=O)CN(Cc3ccccc3)Cc3c(-c4ccc(NC(=O)NCC)cc4)nc4n(Cc5c(F)cccc5F)cc(C(=O)OCC)c(=O)n34)cc2)Cc2ccccc2)cc1 | 85 | 600 | 68 |  | 95
3 | CCNC(=O)Nc1ccc(-c2nc3n(Cc4c(F)cccc4F)cc(C(=O)OCC)c(=O)n3c2CN(CC(=O)N[C@@H](C)C(=O)NCC#Cc2ccc(C#CCNC(=O)[C@H](C)NC(=O)CN(Cc3ccccc3)Cc3c(-c4ccc(NC(=O)NCC)cc4)nc4n(Cc5c(F)cccc5F)cc(C(=O)OCC)c(=O)n34)cc2)Cc2ccccc2)cc1 | 52 | 480 | 42 |  | 
4 | CCNC(=O)Nc1ccc(-c2nc3n(Cc4c(F)cccc4F)cc(C(=O)OCC)c(=O)n3c2CN(CC(=O)N2CCC(C(=O)NCC#Cc3cccc(C#CCNC(=O)C4CCN(C(=O)CN(Cc5ccccc5)Cc5c(-c6ccc(NC(=O)NCC)cc6)nc6n(Cc7c(F)cccc7F)cc(C(=O)OCC)c(=O)n56)CC4)c3)CC2)Cc2ccccc2)cc1 | 86 | 400 | 68 |  | 
5 | CCNC(=O)Nc1ccc(-c2nc3n(Cc4c(F)cccc4F)cc(C(=O)OCC)c(=O)n3c2CN(CC(=O)N[C@H](C(=O)NCC#Cc2ccccc2)C(C)C)Cc2ccccc2)cc1 | 60 | 770 | 64 | 520 | 
6 | CCNC(=O)Nc1ccc(-c2nc3n(Cc4c(F)cccc4F)cc(C(=O)OCC)c(=O)n3c2CN(CC(=O)N[C@H](C(=O)NCC#Cc2ccc(C#CCNC(=O)[C@@H](NC(=O)CN(Cc3ccccc3)Cc3c(-c4ccc(NC(=O)NCC)cc4)nc4n(Cc5c(F)cccc5F)cc(C(=O)OCC)c(=O)n34)C(C)C)cc2)C(C)C)Cc2ccccc2)cc1 | 34 | 720 | 31 |  | 
7 | CCNC(=O)Nc1ccc(-c2nc3n(Cc4c(F)cccc4F)cc(C(=O)OCC)c(=O)n3c2CN(CC(=O)NCCCCCC(=O)NCC#Cc2ccccc2)Cc2ccccc2)cc1 | 99 | 380 | 97 | 440 | 
8 | CCNC(=O)Nc1ccc(-c2nc3n(Cc4c(F)cccc4F)cc(C(=O)OCC)c(=O)n3c2CN(CC(=O)NCC(=O)NCC#Cc2ccccc2)Cc2ccccc2)cc1 | 95 | 170 | 92 | 460 | 
9 | CCNC(=O)Nc1ccc(-c2nc3n(Cc4c(F)cccc4F)cc(C(=O)OCC)c(=O)n3c2CN(CC(=O)NCCCC(=O)NCC#Cc2ccccc2)Cc2ccccc2)cc1 | 96 | 580 | 97 | 680 | 95
10 | CCNC(=O)Nc1ccc(-c2nc3n(Cc4c(F)cccc4F)cc(C(=O)OCC)c(=O)n3c2CN(CC(=O)N[C@@H](C)C(=O)NCC#Cc2ccccc2)Cc2ccccc2)cc1 | 61 | 1600 | 63 | 1100 | 
11 | CCNC(=O)Nc1ccc(-c2nc3n(Cc4c(F)cccc4F)cc(C(=O)OCC)c(=O)n3c2CN(CC(=O)N2CCC[C@H]2C(=O)NCC#Cc2ccc(C#CCNC(=O)[C@@H]3CCCN3C(=O)CN(Cc3ccccc3)Cc3c(-c4ccc(NC(=O)NCC)cc4)nc4n(Cc5c(F)cccc5F)cc(C(=O)OCC)c(=O)n34)cc2)Cc2ccccc2)cc1 | 65 | 740 | 46 |  | 
12 | CCNC(=O)Nc1ccc(-c2nc3n(Cc4c(F)cccc4F)cc(C(=O)OCC)c(=O)n3c2CN(CC(=O)N[C@H](C(=O)NCC#Cc2cccc(C#CCNC(=O)[C@@H](NC(=O)CN(Cc3ccccc3)Cc3c(-c4ccc(NC(=O)NCC)cc4)nc4n(Cc5c(F)cccc5F)cc(C(=O)OCC)c(=O)n34)C(C)C)c2)C(C)C)Cc2ccccc2)cc1 | 43 | 2200 | 28 |  | 
13 | CCNC(=O)Nc1ccc(-c2nc3n(Cc4c(F)cccc4F)cc(C(=O)OCC)c(=O)n3c2CN(CC(=O)NCCCC(=O)NCC#Cc2cccc(C#CCNC(=O)CCCNC(=O)CN(Cc3ccccc3)Cc3c(-c4ccc(NC(=O)NCC)cc4)nc4n(Cc5c(F)cccc5F)cc(C(=O)OCC)c(=O)n34)c2)Cc2ccccc2)cc1 | 57 | 820 | 40 |  | 
14 | CCNC(=O)Nc1ccc(-c2nc3n(Cc4c(F)cccc4F)cc(C(=O)OCC)c(=O)n3c2CN(CC(=O)NCCCCCC(=O)NCC#Cc2ccc(C#CCNC(=O)CCCCCNC(=O)CN(Cc3ccccc3)Cc3c(-c4ccc(NC(=O)NCC)cc4)nc4n(Cc5c(F)cccc5F)cc(C(=O)OCC)c(=O)n34)cc2)Cc2ccccc2)cc1 | 67 | 620 | 54 |  | 

More lines, main results first:

Row | Efficacy [1] [%] | Ki [2] [nM] | Efficacy [3] [%] | IC50 [5] [nM] | SMILES | viability at 4 h, 10 µM [4] [%]
15 | 14 | 5300 | 18 |  | CCNC(=O)Nc1ccc(-c2nc3n(Cc4c(F)cccc4F)cc(C(=O)OCC)c(=O)n3c2CN(CC(=O)N[C@@H](C)C(=O)NCC#Cc2cccc(C#CCNC(=O)[C@H](C)NC(=O)CN(Cc3ccccc3)Cc3c(-c4ccc(NC(=O)NCC)cc4)nc4n(Cc5c(F)cccc5F)cc(C(=O)OCC)c(=O)n34)c2)Cc2ccccc2)cc1 | 
16 | 9 | 1100 | 20 |  | CCNC(=O)Nc1ccc(-c2nc3n(Cc4c(F)cccc4F)cc(C(=O)OCC)c(=O)n3c2CN(CC(=O)NCC(=O)NCC#Cc2cccc(C#CCNC(=O)CNC(=O)CN(Cc3ccccc3)Cc3c(-c4ccc(NC(=O)NCC)cc4)nc4n(Cc5c(F)cccc5F)cc(C(=O)OCC)c(=O)n34)c2)Cc2ccccc2)cc1 | 
17 | 89 | 260 | 87 | 560 | CCNC(=O)Nc1ccc(-c2nc3n(Cc4c(F)cccc4F)cc(C(=O)OCC)c(=O)n3c2CN(CC(=O)N2CCC[C@H]2C(=O)NCC#Cc2ccccc2)Cc2ccccc2)cc1 | 
18 | 82 | 140 | 83 | 460 | CCNC(=O)Nc1ccc(-c2nc3n(Cc4c(F)cccc4F)cc(C(=O)OCC)c(=O)n3c2CN(CC(=O)N2CCC(C(=O)NCC#Cc3ccccc3)CC2)Cc2ccccc2)cc1 | 
19 | 48 | 510 | 35 |  | CCNC(=O)Nc1ccc(-c2nc3n(Cc4c(F)cccc4F)cc(C(=O)OCC)c(=O)n3c2CN(CC(=O)N2CCC(C(=O)NCC#Cc3ccc(C#CCNC(=O)C4CCN(C(=O)CN(Cc5ccccc5)Cc5c(-c6ccc(NC(=O)NCC)cc6)nc6n(Cc7c(F)cccc7F)cc(C(=O)OCC)c(=O)n56)CC4)cc3)CC2)Cc2ccccc2)cc1 | 
20 | 67 | 930 | 31 |  | CCNC(=O)Nc1ccc(-c2nc3n(Cc4c(F)cccc4F)cc(C(=O)OCC)c(=O)n3c2CN(CC(=O)N2CCC[C@H]2C(=O)NCC#Cc2cccc(C#CCNC(=O)[C@@H]3CCCN3C(=O)CN(Cc3ccccc3)Cc3c(-c4ccc(NC(=O)NCC)cc4)nc4n(Cc5c(F)cccc5F)cc(C(=O)OCC)c(=O)n34)c2)Cc2ccccc2)cc1 | 
21 | 58 | 930 | 44 |  | CCNC(=O)Nc1ccc(-c2nc3n(Cc4c(F)cccc4F)cc(C(=O)OCC)c(=O)n3c2CN(CC(=O)NCCCCCC(=O)NCC#Cc2cccc(C#CCNC(=O)CCCCCNC(=O)CN(Cc3ccccc3)Cc3c(-c4ccc(NC(=O)NCC)cc4)nc4n(Cc5c(F)cccc5F)cc(C(=O)OCC)c(=O)n34)c2)Cc2ccccc2)cc1 | 
